Here are results for 21 compounds from ChEMBL document CHEMBL4765226, “Identification of a Human Toll-Like Receptor (TLR) 8-Specific Agonist and a Functional Pan-TLR Inhibitor in 2-Aminoimidazoles” (J Med Chem, 2016).

Format in all cases: cell-based
In test [1] the target is T1, Toll-like receptor 8 (Homo sapiens) (UniProt Q9NR97).
T1 sequence (whole entry): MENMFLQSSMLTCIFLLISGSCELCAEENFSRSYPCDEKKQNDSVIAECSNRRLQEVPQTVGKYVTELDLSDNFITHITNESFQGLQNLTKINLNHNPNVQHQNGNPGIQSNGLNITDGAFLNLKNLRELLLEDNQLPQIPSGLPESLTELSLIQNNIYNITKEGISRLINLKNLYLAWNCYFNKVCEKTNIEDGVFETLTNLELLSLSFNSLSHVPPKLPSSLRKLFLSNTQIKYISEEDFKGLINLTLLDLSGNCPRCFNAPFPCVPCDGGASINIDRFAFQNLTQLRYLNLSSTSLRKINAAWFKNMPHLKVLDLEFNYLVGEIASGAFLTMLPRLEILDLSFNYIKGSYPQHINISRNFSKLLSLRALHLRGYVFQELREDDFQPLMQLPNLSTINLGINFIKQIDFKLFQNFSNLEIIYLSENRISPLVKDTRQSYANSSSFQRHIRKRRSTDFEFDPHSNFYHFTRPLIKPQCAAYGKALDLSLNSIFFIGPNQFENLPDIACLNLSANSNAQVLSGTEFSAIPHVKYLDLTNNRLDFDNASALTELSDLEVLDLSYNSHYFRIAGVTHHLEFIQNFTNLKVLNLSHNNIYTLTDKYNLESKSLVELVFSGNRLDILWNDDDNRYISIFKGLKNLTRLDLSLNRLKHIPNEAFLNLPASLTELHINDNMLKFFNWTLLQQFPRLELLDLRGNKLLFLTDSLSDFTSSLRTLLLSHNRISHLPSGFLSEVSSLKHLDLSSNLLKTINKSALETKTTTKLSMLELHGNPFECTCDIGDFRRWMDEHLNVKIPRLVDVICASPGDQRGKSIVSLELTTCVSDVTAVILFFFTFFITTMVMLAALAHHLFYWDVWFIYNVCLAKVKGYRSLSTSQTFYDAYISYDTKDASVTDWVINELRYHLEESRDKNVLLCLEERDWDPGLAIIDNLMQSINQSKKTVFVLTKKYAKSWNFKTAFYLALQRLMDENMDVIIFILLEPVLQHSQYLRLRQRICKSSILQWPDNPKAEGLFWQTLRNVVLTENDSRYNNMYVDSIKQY
Put plainly: Antagonist activity at human TLR8 stably expressed in HEK293 cells cotransfected with secreted alkaline phosphatase assessed as inhibition of compound 1f-induced NFkappaB activation by measuring reduction in SEAP level by quanti-blue SEAP reporter gene based spectrophotometric method. Conditions: filed as antagonist. The procedure, abridged: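 Human TLR8/sAP HEK293 reporter cells were stimulated with 1f at 5 µg/mL in the presence of graded inhibitor concentrations. Reduction of secreted alkaline phosphatase was read spectrophotometrically at 620 nm.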

Test [2] concerns the target T2, Toll-like receptor 7 (Homo sapiens) (UniProt Q9NYK1).
T2 sequence (whole entry): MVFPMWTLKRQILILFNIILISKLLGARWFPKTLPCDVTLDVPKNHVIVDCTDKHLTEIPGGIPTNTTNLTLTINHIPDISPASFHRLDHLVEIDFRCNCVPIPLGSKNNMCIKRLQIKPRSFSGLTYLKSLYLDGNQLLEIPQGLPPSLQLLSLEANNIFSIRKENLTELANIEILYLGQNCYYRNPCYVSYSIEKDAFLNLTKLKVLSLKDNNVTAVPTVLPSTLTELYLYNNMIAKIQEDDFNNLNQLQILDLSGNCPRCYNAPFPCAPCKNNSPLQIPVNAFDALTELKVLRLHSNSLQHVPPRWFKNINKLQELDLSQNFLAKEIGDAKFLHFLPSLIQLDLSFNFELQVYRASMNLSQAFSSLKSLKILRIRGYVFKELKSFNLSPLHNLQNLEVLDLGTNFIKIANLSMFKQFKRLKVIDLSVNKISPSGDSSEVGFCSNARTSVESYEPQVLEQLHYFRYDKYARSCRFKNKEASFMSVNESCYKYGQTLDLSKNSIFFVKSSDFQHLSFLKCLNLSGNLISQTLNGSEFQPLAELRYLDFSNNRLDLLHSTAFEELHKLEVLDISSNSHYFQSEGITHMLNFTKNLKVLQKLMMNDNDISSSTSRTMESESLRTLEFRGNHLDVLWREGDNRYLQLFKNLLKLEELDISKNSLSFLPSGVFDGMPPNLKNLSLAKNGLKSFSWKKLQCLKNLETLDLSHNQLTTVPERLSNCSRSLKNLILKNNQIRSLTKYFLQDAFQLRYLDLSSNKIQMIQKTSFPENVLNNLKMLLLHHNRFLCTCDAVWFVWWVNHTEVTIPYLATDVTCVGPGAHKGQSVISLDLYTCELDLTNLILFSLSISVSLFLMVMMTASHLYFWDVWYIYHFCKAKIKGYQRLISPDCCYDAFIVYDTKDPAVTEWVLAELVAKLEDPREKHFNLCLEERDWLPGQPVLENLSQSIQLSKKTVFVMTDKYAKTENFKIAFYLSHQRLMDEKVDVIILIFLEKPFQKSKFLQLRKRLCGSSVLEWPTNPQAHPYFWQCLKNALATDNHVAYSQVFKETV
Put plainly: Agonist activity at human TLR7 stably expressed in HEK293 cells cotransfected with secreted alkaline phosphatase assessed as induction of NFkappaB activation by quanti-blue SEAP reporter gene based spectrophotometric method. An outline of the steps: (§1)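 HEK293 cells stably co-transfected with the matching human TLR (2, 3, 4, 5, 7, 8 or 9) and NF-κB/AP-1-driven secreted alkaline phosphatase were kept in selection medium. About 10^5 cells/ml were incubated with graded concentrations of stimulus. sAP was read at 620 nm with a chromogen in detection medium. EC50 came from four-parameter logistic fits on quadruplicates.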
Background: Reporter assays use an easily measured gene product as a stand-in for the process of interest.

The target in the next test is Toll-like receptor 2 (Homo sapiens, UniProt O60603). The test is described as follows: Agonist activity at human TLR2 stably expressed in HEK293 cells cotransfected with secreted alkaline phosphatase assessed as induction of NFkappaB activation by quanti-blue SEAP reporter gene based spectrophotometric method. An outline of the steps:
as §1

Test [3] has as its target Toll-like receptor 3 (Homo sapiens) (UniProt O15455). Put plainly: Agonist activity at human TLR3 stably expressed in HEK293 cells cotransfected with secreted alkaline phosphatase assessed as induction of NFkappaB activation by quanti-blue SEAP reporter gene based spectrophotometric method. An outline of the steps:
as §1

Test [4] has as its target T1, Toll-like receptor 8 (Homo sapiens). The test is described as follows: Agonist activity at TLR8 in human PBMC cells assessed as induction of IFNgamma production incubated for 16 hrs by immunoassay. To be noted: filed as agonist. An outline of the steps: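 Fresh human PBMCs isolated from venous blood, plated at 10^5 cells in 100 µL per well and stimulated for 16 h with graded concentrations of compound. Supernatants were collected by centrifugation and assayed in duplicate with a multiplexed cytokine/chemokine magnetic bead array.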

The source made the active and inactive calls. The calls are words filed in the database; no cut-off is given here.

Toll-like receptor 3 (Homo sapiens), sequence (O15455 whole entry): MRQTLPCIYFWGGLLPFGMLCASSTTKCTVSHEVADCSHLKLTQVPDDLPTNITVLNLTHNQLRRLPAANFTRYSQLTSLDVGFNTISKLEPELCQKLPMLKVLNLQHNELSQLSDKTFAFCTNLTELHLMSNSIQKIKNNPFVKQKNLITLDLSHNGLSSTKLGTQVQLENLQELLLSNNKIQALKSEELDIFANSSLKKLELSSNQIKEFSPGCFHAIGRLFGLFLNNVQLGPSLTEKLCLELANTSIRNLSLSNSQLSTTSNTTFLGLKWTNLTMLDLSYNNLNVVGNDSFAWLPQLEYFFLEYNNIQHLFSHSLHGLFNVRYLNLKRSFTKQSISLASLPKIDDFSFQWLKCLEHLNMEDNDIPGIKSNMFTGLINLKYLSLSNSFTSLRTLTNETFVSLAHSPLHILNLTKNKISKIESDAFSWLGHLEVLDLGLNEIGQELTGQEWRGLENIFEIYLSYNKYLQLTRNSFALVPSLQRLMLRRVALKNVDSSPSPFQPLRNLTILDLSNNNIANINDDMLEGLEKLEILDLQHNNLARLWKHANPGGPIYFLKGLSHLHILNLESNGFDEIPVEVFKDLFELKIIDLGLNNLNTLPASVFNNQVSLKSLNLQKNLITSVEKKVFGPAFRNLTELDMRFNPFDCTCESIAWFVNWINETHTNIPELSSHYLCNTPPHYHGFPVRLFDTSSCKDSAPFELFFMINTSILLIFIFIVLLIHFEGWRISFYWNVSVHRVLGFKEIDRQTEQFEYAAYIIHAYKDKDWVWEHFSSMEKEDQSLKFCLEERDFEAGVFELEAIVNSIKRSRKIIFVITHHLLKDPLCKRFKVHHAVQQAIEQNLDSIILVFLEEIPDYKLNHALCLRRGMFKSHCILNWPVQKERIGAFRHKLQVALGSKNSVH
Toll-like receptor 2, sequence (O60603 whole entry): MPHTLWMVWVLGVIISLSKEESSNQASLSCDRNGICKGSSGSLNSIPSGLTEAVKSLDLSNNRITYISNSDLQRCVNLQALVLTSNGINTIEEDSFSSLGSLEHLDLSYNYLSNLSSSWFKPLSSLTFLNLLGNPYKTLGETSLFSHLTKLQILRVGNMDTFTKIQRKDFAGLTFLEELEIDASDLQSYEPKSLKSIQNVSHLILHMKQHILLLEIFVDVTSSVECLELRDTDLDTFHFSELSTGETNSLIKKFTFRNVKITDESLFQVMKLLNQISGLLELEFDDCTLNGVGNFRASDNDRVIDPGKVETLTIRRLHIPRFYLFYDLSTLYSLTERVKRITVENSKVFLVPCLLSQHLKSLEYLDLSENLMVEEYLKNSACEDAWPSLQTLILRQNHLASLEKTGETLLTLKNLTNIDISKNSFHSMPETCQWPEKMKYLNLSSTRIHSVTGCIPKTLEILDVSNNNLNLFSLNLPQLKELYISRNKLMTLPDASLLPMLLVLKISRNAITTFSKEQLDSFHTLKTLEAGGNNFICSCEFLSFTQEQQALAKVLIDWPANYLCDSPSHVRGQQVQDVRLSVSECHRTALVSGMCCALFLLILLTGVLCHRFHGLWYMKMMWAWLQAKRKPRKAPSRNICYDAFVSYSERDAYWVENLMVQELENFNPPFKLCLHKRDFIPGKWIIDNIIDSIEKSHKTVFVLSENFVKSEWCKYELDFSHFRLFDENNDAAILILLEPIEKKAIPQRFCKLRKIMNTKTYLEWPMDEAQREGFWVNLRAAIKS

Consider `CCCCCn1cc(-c2ccccc2OCc2ccccc2)nc1N.Cl`, for which the inhibition entry in test [1] is “Dose-dependent effect”. In addition, the result (in test [2]; on Toll-like receptor 2; in test [3]) was inactive.

On to `CCCCCn1cc(-c2ccc(F)cc2)nc1N`, for which, in test [4], the outcome was Active. In addition, the result (in test [2]; at Toll-like receptor 2; in test [3]) was inactive.

For the compound `CCCCCn1cc(-c2cccc(F)c2)nc1N`, the result (in test [2]; at Toll-like receptor 2; in test [3]) was inactive.

In the case of `CCCCCn1cc(-c2ccc(-c3ccccc3)cc2)nc1N`, the outcome (in test [2]; at Toll-like receptor 2; in test [3]) was inactive.

Turning to `CCCCCn1cc(-c2cc(C)ccc2C)nc1N`, the result (in test [2]; at Toll-like receptor 2; in test [3]) was inactive.

As to `CCCCCn1cc(-c2ccc(N)cc2)nc1N`, the result (in test [2]; on Toll-like receptor 2; in test [3]) was inactive.

In the case of `CCCCCn1cc(-c2ccc(F)cc2C)nc1N`, the outcome (in test [2]; on Toll-like receptor 2; in test [3]) was inactive.

For the compound `CCCCCn1c(-c2ccccc2)cnc1N.Cl`, the inhibition result in test [1] is “Dose-dependent effect”. The result (in test [2]; on Toll-like receptor 2; in test [3]) was inactive.

For `CCCCCn1cc(-c2ccccc2CO)nc1N`, the outcome (in test [2]; on Toll-like receptor 2; in test [3]) was inactive.

On to `CCCCCn1cc(-c2cccc(C)c2)nc1N`, for which the result (in test [2]; on Toll-like receptor 2; in test [3]) was inactive.

On to `CCCCCn1cc(-c2ccc(C)cc2)nc1N`, for which the outcome (in test [2]; on Toll-like receptor 2; in test [3]) was inactive.

Regarding `CCCCCn1cc(-c2ccccc2C(=O)OC)nc1N`, the result (in test [2]; at Toll-like receptor 2; in test [3]) was inactive.

Regarding `CCCCCn1cc(-c2ccccc2O)nc1N`, the result (in test [2]; on Toll-like receptor 2; in test [3]) was inactive.

For `CCCCCn1cc(-c2cccc(C)c2C)nc1N`, the outcome (in test [2]; on Toll-like receptor 2; in test [3]) was inactive.

As to `CCCCCn1cc(-c2ccccc2C(F)(F)F)nc1N`, the result (in test [2]; on Toll-like receptor 2; in test [3]) was inactive.

On to `CCCCCn1cc(-c2ccccc2C)nc1N`, for which the outcome (in test [2]; at Toll-like receptor 2; in test [3]) was inactive.

In the case of `CCCCCn1cc(-c2ccc3ccccc3c2)nc1N`, the result (in test [2]; on Toll-like receptor 2; in test [3]) was inactive.

Consider `CCCCCn1cc(-c2ccccc2F)nc1N`, for which the outcome (in test [2]; at Toll-like receptor 2; in test [3]) was inactive.

Consider `CCCCCn1cc(-c2ccccc2)nc1N`, for which, in test [4], the result was Active. Also, the outcome (in test [2]; at Toll-like receptor 2; in test [3]) was inactive.

With `CCCCCn1cc(-c2cccc(Cl)c2)nc1N`, the outcome (in test [2]; on Toll-like receptor 2; in test [3]) was inactive.

Take `CCCCCn1cc(-c2ccccc2Cl)nc1N`: the result (in test [2]; at Toll-like receptor 2; in test [3]) was inactive.
